Calls of active or inactive are those of the source.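 Rule for the calls, unless noted: active = compounds giving at least 50% inhibition in the cell-based MKP-3 phosphatase rescue imaging test; inactive = the rest.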
Legend:
[1] = inhibitors of TNFa-induced NFkB p65 translocation, primary screen, imaging, HUVEC, MLSMR starter and 10KST1 sets (AID 438;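 active = inhibition above 20% together with a positive visual image hit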;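 note: compound added about 3h40 before a 20 min TNFalpha stimulation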;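 for inhibition: signal is the nuclear over cytoplasmic p65 intensity ratio per well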); settings: HUVEC TNFa-induced p65 nuclear translocation; cell count: measured here: nuclei count (cytotoxicity indicator), at 2.08 µM; inhibition: at 2 µM, stronger effect = higher value, 0% TNFa-plus-vehicle, 100% no-TNFa wells
[2] = inhibitors of E-selectin induction by TNFa, primary screen, imaging, HUVEC, immunofluorescence, MLSMR starter and 10KST1 sets (AID 487;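 active = visually confirmed hit in the image check and inhibition above 20%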;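 for inhibition: signal is fraction of cell area covered by stained E-selectin grains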;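 for nuclei count: 100% = median nuclei count of all wells on the same plate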); settings: HUVEC TNFalpha-induced E-selectin immunofluorescence imaging, at 2 µM; inhibition: stronger effect = higher value; nuclei count: measured here: cell number, toxicity
[3] = DUSP6 inhibitors restoring Erk phosphorylation by chemical complementation, primary imaging in DUSP6-transfected HeLa (AID 609); settings: HeLa MKP-3 transfected, phospho-Erk imaging KS statistic, at 10 µM, cells stimulated with TPA for 15 min;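 for inhibition: phospho-Erk level distribution per well compared with pooled transfected vehicle control wells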
[4] = target: Dual specificity protein phosphatase 6 (Homo sapiens) (UniProt Q16828); experiment: as above; settings: HeLa MKP-3 transfected, phospho-Erk imaging KS statistic; at 10 µM; stronger effect = higher value; cells stimulated with TPA for 15 min
Dual specificity protein phosphatase 6 (Homo sapiens), sequence (Q16828 whole entry, looked up): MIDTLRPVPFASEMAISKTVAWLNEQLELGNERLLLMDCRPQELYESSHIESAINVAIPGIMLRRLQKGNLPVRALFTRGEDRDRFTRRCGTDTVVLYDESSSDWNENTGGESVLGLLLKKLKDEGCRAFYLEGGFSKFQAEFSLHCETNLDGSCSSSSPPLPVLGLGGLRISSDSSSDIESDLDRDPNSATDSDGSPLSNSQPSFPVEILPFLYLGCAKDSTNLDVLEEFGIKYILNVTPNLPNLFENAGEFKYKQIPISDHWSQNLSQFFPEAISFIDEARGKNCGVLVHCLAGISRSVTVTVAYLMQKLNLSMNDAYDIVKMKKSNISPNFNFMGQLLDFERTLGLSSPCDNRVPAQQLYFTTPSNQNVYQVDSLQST

[5] = target: Voltage-gated potassium channel subunit beta-2 (Rattus norvegicus) (UniProt P62483); experiment: KvBeta enzyme negative modulators, primary screen, biochemical, NADPH fluorescence (AID 622;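 active = fluorescence slope higher than the sample average by over 3 SD, cut at about -0.22 in these data, passing the limit was not always enough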;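 note: slope of raw intensity against log time taken from 70 to 1610 s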); settings: recombinant KvBeta, 4-cyanobenzaldehyde reduction, at 10 µM, stronger effect = higher value
Voltage-gated potassium channel subunit beta-2 (Rattus norvegicus), sequence (P62483 whole entry, looked up): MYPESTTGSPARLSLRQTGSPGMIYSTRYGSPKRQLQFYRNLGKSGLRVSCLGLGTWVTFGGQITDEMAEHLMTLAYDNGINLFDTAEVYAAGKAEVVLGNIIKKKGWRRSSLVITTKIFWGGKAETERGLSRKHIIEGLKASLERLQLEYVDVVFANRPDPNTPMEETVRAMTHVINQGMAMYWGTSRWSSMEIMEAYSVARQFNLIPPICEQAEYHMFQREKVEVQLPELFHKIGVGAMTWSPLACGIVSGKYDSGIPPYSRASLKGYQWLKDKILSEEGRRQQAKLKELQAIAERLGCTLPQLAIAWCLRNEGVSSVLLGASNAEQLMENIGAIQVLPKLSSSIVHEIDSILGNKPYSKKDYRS

[6] = target: Voltage-gated potassium channel subunit beta-2 (Rattus norvegicus) (UniProt P62483); experiment: KvBeta positive modulators, primary screen, biochemical, NADPH fluorescence (AID 623;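 active = NADPH fluorescence slope more negative than the mean of all samples by about 3 SD, 99.7% confidence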;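 note: fluorescence intensity change per second fitted from 20 to 320 s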); settings: Recombinant KvBeta, NADPH fluorescence decrease slope, 10 min; at 10 µM; stronger effect = lower value
[7] = target: Alpha-2C adrenergic receptor (Homo sapiens) (UniProt P18825); experiment: modulators of alpha2C/GIRK thallium flux, primary screen, cell-based, HEK293 alpha2C/GIRK1/2 (AID 624;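 active = fluorescence slope after compound addition differing from the mean of all screened samples at 99.7% confidence, in either direction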;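 note: slope of fluorescence ratio to pre-addition baseline per second over 15 to 24 s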); settings: thallium flux BTC fluorescence, at 10 µM, actives lie on both sides
Alpha-2C adrenergic receptor (Homo sapiens), sequence (P18825 whole entry, looked up): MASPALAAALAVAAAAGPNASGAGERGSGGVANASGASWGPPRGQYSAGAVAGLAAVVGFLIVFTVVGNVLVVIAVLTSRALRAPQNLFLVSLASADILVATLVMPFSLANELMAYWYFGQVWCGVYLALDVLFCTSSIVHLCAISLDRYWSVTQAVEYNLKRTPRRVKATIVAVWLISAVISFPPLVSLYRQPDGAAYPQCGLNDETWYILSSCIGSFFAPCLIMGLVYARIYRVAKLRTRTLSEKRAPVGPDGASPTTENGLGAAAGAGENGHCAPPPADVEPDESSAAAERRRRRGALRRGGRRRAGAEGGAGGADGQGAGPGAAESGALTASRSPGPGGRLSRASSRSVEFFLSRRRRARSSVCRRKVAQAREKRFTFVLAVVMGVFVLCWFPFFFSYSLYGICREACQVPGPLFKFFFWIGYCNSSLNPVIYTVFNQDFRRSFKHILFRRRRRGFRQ

[8] = inhibitors of larval lipid processing in zebrafish, primary screen, whole organism, PED6 fluorescence, gall bladder and intestine (AID 686;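 active = a full or partial loss of lipid-probe fluorescence in the fish gall bladder, intestine or both, judged by eye; inactive = no fluorescence loss, or compound toxic to the fish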;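 note: larvae 5 to 7 days old with five fish per well; signal comes from phospholipase A2 cleavage of quenched PED6 carried via bile; overnight exposure to compound and PED6 before scoring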); settings: Zebrafish larvae PED6 lipid processing, fluorescence scoring; screened at 20 µM (by protocol)
In short: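 System: live zebrafish larvae aged 5-7 days, whole organism; measure: graded gall bladder and intestinal fluorescence inhibition per well; incubation: overnight exposure; reagent: ingested quenched lipid PED6 at 100 nM; signal: By-eye fluorescence microscopy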

[9] = inhibitors of Chlamydomonas gravitaxis, primary screen, whole organism, Chlamydomonas reinhardtii, WT vs cilia-less mutant, absorbance, 96-well (AID 463189;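 active = inhibition at or above 50% relative to wild type and mutant plate controls; inactive = inhibition below 50%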;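 note: 0% = wild type cc124 cells in DMSO and 100% = ciliumless bld1 mutant cells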); settings: OD600 absorbance, 2 days, at 10 µM, stronger effect = higher value
[10] = measured here: cell density z-score
[11] = measured here: nuclear c-Myc green intensity z-score
[12] = measured here: nuclear pErk red intensity z-score, stronger effect = higher value

| Compound | cell count [1] | inhibition [1] | inhibition [2] | nuclei count [2] | z-score [3, 10] | z-score [3, 11] | z-score [3, 12] | inhibition [4] | fluorescence slope [5] | NADPH fluorescence slope [6] | slope [7] | outcome [8] | inhibition [9] |
| --- | --- | --- | --- | --- | --- | --- | --- | --- | --- | --- | --- | --- | --- |
| CC(=O)N/C(=N/c1nc(C)cc(C)n1)Nc1ccc(NC(C)=O)cc1 | 647 | 3.8% (inactive) | -35% (inactive) | 154% | 1.7 | -1.09 | -1.09 | -1.12% (inactive) | -0.509 (inactive) | -6.6e-05 (inactive) | 0.00481 (inactive) | inactive | 1.67% (inactive) |
| COc1ccc(OC)c(C(O)c2coc3ccc(O)c(CN4CCOCC4)c23)c1 (stereo unspecified) | 395 | -2.4% (inactive) | -6.2% (inactive) | 142% | -0.303 | 0.452 | 0.346 | 1.42% (inactive) | -0.45 (inactive) | -6.9e-05 (inactive) | 0.00476 (inactive) | inactive | 36.3% (inactive) |
| N#CCCN(CCC#N)c1nnc(-c2ccccc2)s1 | 391 | -3.1% (inactive) | -60.9% (inactive) | 159% | 1.49 | 1.59 | -1.79 | 17% (inactive) | -0.384 (inactive) | -3.6e-05 (inactive) | 0.00496 (inactive) | inactive; toxic | 27.2% (inactive) |
| CC1(C)Cc2c(sc3nc4n(c(=N)c23)CCCCC4)CO1 | 637 | -5.2% (inactive) | 57.2% (inactive) | 169% | -0.678 | 2.31 | -0.487 | -7.28% (inactive) | -0.414 (inactive) | -4.7e-05 (inactive) | 0.00482 (inactive) | inactive | -1.35% (inactive) |
| COc1cc(C2NC(=O)NC(C)=C2C(=O)Nc2cccc(C)c2C)cc(OC)c1OC (stereo unspecified) | 566 | -3.3% (inactive) | -47.5% (inactive) | 183% | 0.296 | 0.344 | -0.592 | -2.91% (inactive) | -0.35 (inactive) | -1.5e-05 (inactive) | 0.00551 (inactive) | inactive | -6.92% (inactive) |
| CNc1oc(-c2ccc(Cl)cc2)nc1C#N | 444 | -4.2% (inactive) | -114% (inactive) | 169% | -1.3 | -0.483 | -0.6 | 6.04% (inactive) | -0.263 (inactive) | -4.5e-06 (inactive) | 0.00621 (inactive) | inactive | 7.15% (inactive) |
| CCCOc1cccc(C2C(C(=O)c3ccc(C)o3)=C(O)C(=O)N2CCCN(C)C)c1 (stereo unspecified) | 432 | 3.5% (inactive) | 48.5% (inactive) | 77.5% | -0.596 | -1.82 | 0.0129 | -11.9% (inactive) | -0.45 (inactive) | -9.1e-06 (inactive) | 0.00522 (inactive) | inactive | -2.38% (inactive) |
| CCOC(=O)c1sc2c(c1C)c(=O)c(C(=O)OCC)cn2CC | 584 | -4.2% (inactive) | -79% (inactive) | 156% | -0.851 | -0.225 | 0.403 | 7.01% (inactive) | -0.376 (inactive) | 4.1e-06 (inactive) | 0.00559 (inactive) | inactive | -0.239% (inactive) |
| N#CC1=C(N)NC(SCc2ccc(Cl)cc2)=C(C#N)C12CCCCC2 | 630 | -23% (inactive) | 44.1% (inactive) | 180% | 0.0253 | -0.669 | 0.519 | 1.04% (inactive) | -0.409 (inactive) | -5.9e-05 (inactive) | 0.00372 (inactive) | inactive | 18.9% (inactive) |
| O=C(O)CC(SCc1ccc(C(=O)O)o1)C(=O)O (stereo unspecified) | 330 | -17.8% (inactive) | -29.5% (inactive) | 105% | 1.04 | -0.311 | -0.367 | 5.57% (inactive) | -0.528 (inactive) | -7.5e-06 (inactive) | 0.00659 (inactive) | inactive | 48.4% (inactive) |
| CCOC(=O)c1cc(C)n(Cc2cccc(OC)c2OC)c1C | 502 | -9.3% (inactive) | -39.9% (inactive) | 122% | 1.01 | 0.196 | 0.00488 | 17% (inactive) | -0.496 (inactive) | -9.4e-05 (inactive) | 0.00511 (inactive) | inactive | 26.9% (inactive) |
| Cc1ccc2[nH]c3c(c2c1)CN(C(=O)CN1CCCc2ccccc21)CC3 | 557 | -8.1% (inactive) | -104% (inactive) | 142% | -0.606 | -1.61 | -0.633 | 2.92% (inactive) | -0.439 (inactive) | -7.1e-05 (inactive) | 0.00496 (inactive) | active; weak signal in gallbladder and intestine | 15.5% (inactive) |
| c1ccc(N2CCN(c3nc(NCc4ccco4)c4ccccc4n3)CC2)cc1 | 579 | 0.1% (inactive) | -25.4% (inactive) | 219% | 0.527 | -0.848 | 2.43 | -4.7% (inactive) | -0.35 (inactive) | -2.5e-05 (inactive) | 0.00337 (inactive) | inactive | 35.9% (inactive) |
| Cc1cc(-c2cc(-c3ccc(Cl)cc3)nc(N)c2C#N)co1 | 560 | -6.2% (inactive) | 62.4% (inactive) | 173% | 0.0299 | -0.21 | -0.449 | 7.01% (inactive) | -0.294 (inactive) | 4.6e-06 (inactive) | 0.00537 (inactive) | inactive | 5.58% (inactive) |
| COCCn1c(N)c(C(=O)NCC2CCCO2)c2nc3ccccc3nc21 (stereo unspecified) | 564 | -8.3% (inactive) | -74.5% (inactive) | 106% | 0.365 | -2.02 | 0.128 | -11.5% (inactive) | -0.0102 (inactive) | 7e-06 (inactive) | 0.00477 (inactive) | inactive | 26.2% (inactive) |
| COc1cc2c(C(=O)N3CCN(c4ccccc4)CC3)c(C)oc2cc1Br | 539 | -0.9% (inactive) | -65.1% (inactive) | 139% | 1.72 | -0.592 | -0.944 | 10.5% (inactive) | -0.532 (inactive) | -2.7e-05 (inactive) | 0.00643 (inactive) | inactive | 1.23% (inactive) |
| CCN(CC)CCN1C(=O)C(=O)/C(=C(/O)c2ccc(F)cc2)C1c1cccnc1 (stereo unspecified) | 488 | -18.4% (inactive) | -35.7% (inactive) | 128% | -0.0126 | -0.441 | 0.45 | -2.47% (inactive) | -0.493 (inactive) | -5.5e-05 (inactive) | 0.00472 (inactive) | inactive | -7.28% (inactive) |
| CCCCCc1ccc(-c2ccc(=O)[nH]n2)cc1 | 455 | -1.5% (inactive) | -85% (inactive) | 107% | 1.16 | -0.256 | -1.03 | 15.1% (inactive) | -0.516 (inactive) | -2.1e-05 (inactive) | 0.00535 (inactive) | inactive | -28.2% (inactive) |
| CN=c1sc2ccccc2n1CC(O)COc1ccccc1 (stereo unspecified) | 462 | -11% (inactive) | -95.8% (inactive) | 204% | -0.699 | 0.37 | 0.00223 | -0.624% (inactive) | -0.362 (inactive) | -2.9e-05 (inactive) | 0.00426 (inactive) | inactive | -3.38% (inactive) |
| Cn1c(SCC(=O)N2CCOCC2)nnc1-c1ccc(Cl)cc1Cl | 359 | -9.4% (inactive) | -17.3% (inactive) | 101% | 0.947 | -0.186 | -0.938 | 1.75% (inactive) | -0.453 (inactive) | 1.1e-05 (inactive) | 0.00668 (inactive) | inactive | -14.7% (inactive) |
| CSc1nnc(N(CCC#N)CCC#N)s1 | 351 | -2.1% (inactive) | -46.6% (inactive) | 91% | 0.261 | 1.77 | -1.54 | 17% (inactive) | -0.487 (inactive) | -9.5e-06 (inactive) | 0.0048 (inactive) | inactive | 29.7% (inactive) |
| CCN1CCN(c2nc3c(C)cccn3c(=O)c2/C=C(\C#N)S(=O)(=O)c2ccc(C)cc2)CC1 | 519 | -0.8% (inactive) | -173% (inactive) | 118% | 0.354 | -1.44 | 0.701 | 1.6e-07% (inactive) | -0.51 (inactive) | -6.4e-05 (inactive) | 0.00274 (inactive) | inactive | 14.6% (inactive) |
| CN1CCN(CC(=O)Nc2nc(-c3ccccc3)cs2)CC1 | 667 | -3.3% (inactive) | -41.9% (inactive) | 149% | -1.89 | 1.19 | 0.906 | 0.671% (inactive) | -0.462 (inactive) | -0.000262 (inactive) | 0.0053 (inactive) | inactive | 8.3% (inactive) |
| CCOCCSc1nc2c(c(=O)[nH]c(=O)n2C)n1CCCc1ccccc1 | 487 | -2.4% (inactive) | -80.2% (inactive) | 133% | 0.294 | -0.866 | -0.255 | -3.5% (inactive) | -0.515 (inactive) | -6.3e-05 (inactive) | 0.00557 (inactive) | inactive | -2.75% (inactive) |
| O=C1CCC(=O)N1CNc1ccccn1 | 493 | -5% (inactive) | -53.8% (inactive) | 99.7% | -0.594 | -0.186 | -0.375 | 7.93% (inactive) | -0.495 (inactive) | -5.8e-05 (inactive) | 0.00525 (inactive) | inactive | 23.2% (inactive) |
| COC(=O)c1cc(OC)c(OC)cc1N | 358 | -11.5% (inactive) | 9.3% (inactive) | 135% | 0.282 | 0.254 | 0.0446 | -12.3% (inactive) | -0.385 (inactive) | -0.000132 (inactive) | 0.00592 (inactive) | inactive | -2.54% (inactive) |
| COc1ccccc1N1CCN(C(=O)c2c(C)cc(=O)oc2C)CC1 | 275 | -1.5% (inactive) | -18.9% (inactive) | 95.9% | -0.53 | 2.24 | -0.762 | 11.4% (inactive) | -0.461 (inactive) | -8.2e-05 (inactive) | 0.00477 (inactive) | inactive | -9.22% (inactive) |

— PubChem BioAssay
